System: MS2 coat protein
Assay: apparent Kd, MS2 coat protein; higher = weaker binding; RNA-MaP array; FMN 200 µM where present
Summary of the method: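 Apparent Kd: the median of filtered binding-curve fits from single clusters. Designs were transcribed on Illumina sequencing-chip clusters by stalled E. coli RNA polymerase and titrated with SNAP-549-labelled MS2 coat protein from 0.7 or 1.5 nM, doubling to 3 µM, in 100 mM Tris-HCl pH 7.5, 80 mM KCl, 4 mM MgCl2, BSA, DTT, yeast tRNA and Tween-20. Each series ran without and then with constant ligand, and green signal was normalised to red-channel RNA signal and control-cluster median Fmax.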

[1] = designed as: OFF switch for flavin mononucleotide, no ligand
[2] = ligand present: flavin mononucleotide, designed as: OFF switch for flavin mononucleotide
[3] = designed as: ON switch for flavin mononucleotide, no ligand
[4] = ligand present: flavin mononucleotide, designed as: ON switch for flavin mononucleotide

| Sequence | apparent Kd [1] | apparent Kd [2] | apparent Kd [3] | apparent Kd [4] |
| --- | --- | --- | --- | --- |
| CAGUACUGAGGAUAUACAUGAGGAUCACCCAUGUGCUUUAGCUAGGAUACUAGCAUCAGUAGAAGGCAGUACUG | 0.0128 µM | 0.0294 µM |  |  |
| ACAAGCUCACAUGAGGAUCACCCAUGUGGUCGCUAAUAUACCAGAAGGGUGGGUCCUAAUGAUGUACAGGAUAUGGAGUAGGCG |  |  | 0.196 µM | 0.062 µM |
| AUUAUAAUUGAAGGAUAUCUAUAUCCAACAUGAGGAUCACCCAUGUUGAGGAUCACCCAUGUAAAGGAGAAGGUUAAUUAUAAU |  |  |  | 0.0246 µM |
| AAUCCACAUGAGGAUCACCCAUGUGAGGAUAUGAUACUAUGUACUUCGGUACAUAGUAUCAGAAGGCACGGAUC | 0.0332 µM | 0.0504 µM |  |  |
| GUCAGUGUGGUAGGAUAUCGAAACGGUCAGUUACGAGAAGGGCUACAUGAGGAUCACCCAUGUAUCCAAGAUCGGCUUACAGCA | 0.00587 µM | 0.00592 µM |  |  |
| UUGUUGUAUGUAGGAUAUGCAUAUUAUUAUUAUGCAGAAGGACAUGAGGAUCACCCAUGUAUGUUAUUAUUAUAUGUUAUGUGU | 0.0399 µM | 0.0631 µM |  |  |
| GGACGUCGCAUAAACAUGAGGAUCACCCAUGUAACUAGACAUGAGGAUAUGGAUCCUAAUUGGAUCCAGAAGGUAUGGACGUCC |  |  | 0.298 µM | 0.2 µM |
| GCUAGAAGCGUGAAAUAUCACAUGAGGAUCACCCAUGUGACACAGGAUAUAACAAUAUCAGAAGGUUAGAAGGGUGAACACGCC |  |  | 0.119 µM | 0.0329 µM |
| GUAUGCAAGUAGAAGGACGGAUAUUUUGAAAACGUAGGAUAUACAGAAUCAUAUCCACAUGGAUACAUGAGGAUCACCCAUGUA | 0.012 µM | 0.0118 µM |  |  |
| UGUCGGAGCAGAGGAUAUUACAUGAGGAUCACCCAUGUAUGAACCAAUAGCUGGAAACAGCAAUGUAAGAAGGCUGCUCCCACA | 0.012 µM | 0.138 µM |  |  |
| UGUUGUUCAGGAUAUGAUGUAUAAUACAUGAGGAUCACCCAUGUAGAUCCUGAAUUGGCGUCAGAAGGGAAUGUUG | 0.0193 µM | 0.0219 µM |  |  |
| UGAUAGGACAGAGGAUAUACGUGCUAGAGAUACUAGCAAAAUUUCCUCACAUGAGGAUCACCCAUGUAGAAGGCUGUCCUAUCG | 0.0176 µM | 0.453 µM |  |  |
| GAGCUGCAGACAGGAUAUGAGGCCGCCAUGGUCUCAGAAGGGUCAUGUUCUACAUGAGGAUCACCCAUGUCGGACAGCUCGAAG |  |  | 0.134 µM | 0.011 µM |
| GGAUAGGACAGAGGAUAUACGUCCUAGAGAUACUAGCAAAAUUUCCUCACAUGAGGAUCACCCAUGUAGAAGGCUGUCCUAUCG | 0.0126 µM | 0.141 µM |  |  |
| GAGAAGAAGUUAGGAUAUUGGAUAGGGACGGACUAAGAAGGAGCACAUACAUGAGGAUCACCCAUGUUAGAAGAAGAUCCUCCA | 0.0323 µM | 0.0255 µM |  |  |
| CAUACACAUGAGGAUCACCCAUGUGAGGAUAUGCGUACGUUGUCAGUAGGCGACGUGCGCAGAAGGCGCGUGUU | 0.0605 µM | 0.0477 µM |  |  |
| GGAGAUACAUGAGGAUCACCCAUGUAGGAUAUCGGGCCUAUAUAUGGCGAAAGCCAUAUAUAGGCCGAGAAGGGCGUACACACC | 0.00807 µM | 0.00752 µM |  |  |
| CCGAUGUGGGUACAGGAUAUGUGGGCCUCCACAUGAGGAUCACCCAUGUCGGAGGCAAAGCGGCUACAGAAGGGUGCGAGCUCGA |  |  | 0.011 µM | 0.0129 µM |
| CCUUUGAAGAUCCUAAAUUUCGACAUGAGGAUCACCCAUGUGCAGGAUAUCGUGCCAGUGAUGUACGAGAAGGGCAGUCUCUGC | 0.049 µM | 0.0535 µM |  |  |
| CCCAAACUUGGGUUUGGUGGUGCAUAGGAUAUGCUUGAACAUGAGGAUCACCCAUGUACUAUUGUGCAGAAGGGUGCAUGGCAA |  |  | 0.401 µM | 0.0291 µM |
| AUCUUUAAGGUAGGAUAUAGUAUGAUGGUUUAAUUAGAAGGAUCUCACAUGAGGAUCACCCAUGUAAUAGGAUUACCCAUGUAU | 0.054 µM | 0.0436 µM |  |  |
| CGAUUGUAUAGAGGAUAUGUUAUACAUGAGGAUCACCCAUGUGAGGUGGAAAUAUUUAAUUACAUACAGAAGGCUAUACAAUCG | 0.231 µM | 0.237 µM |  |  |
| AUUGCUCGAGAGAAGGGAACAUGAGGAUCACCCAUGUUACCUCACCUGGUGACGGAACUCCAAGUUCAGGAUAUCUCGAACGAU | 0.00563 µM | 0.00813 µM |  |  |
| AAUUAUUUACAGAAGGAGUAAGAUUAUGUAUUACUAGGAUAUGUUCACAUGAGGAUCACCCAUGUCAUUGUAGGUUUUUUAUGU | 0.012 µM | 0.00995 µM |  |  |
| UGGUACAUGGGAGGAUAUCAUGUGAGAACAUGAGGAUCACCCAUGUCGAUGGAGACAUCGGAGAUUGAGAAGGCCCAUGUACCU |  |  | 1.21 µM | 0.0638 µM |
| AGUGUCAUCGAGAAGGCCUUAAGAACAUGAGGAUCACCCAUGUAACAUGGGAGGAUAUCGAUGAUACAGCUACGUUUCGUAGCA |  |  | 0.0124 µM | 0.00521 µM |
| UUCCUCUUAACAUGAGGAUCACCCAUGUAUUAUUUGGUAAUUGAGGAUAUAUUUUUAAUGUUUAUAUAGAAGGCAAAUACAGUU | 0.0457 µM | 0.0493 µM |  |  |
| UGUCGGAGCAGAGGAUAUUACAUGAGGAUCACCCAUGUAUGAACCAAUAGCUGGAAACAGCAAUGUAAGAAGGCUGAUCCGACA | 0.0111 µM | 0.146 µM |  |  |

| Sequence | apparent Kd [1] | apparent Kd [2] | apparent Kd [3] | apparent Kd [4] |
| --- | --- | --- | --- | --- |
| CAUGUCCUCACAGGAUAUGCUGGACUUUGUCCAGCAGAAGGGUGAACAUGAGGAUCACCCAUGUAGUGGACAUGUAUAUUUAAU |  |  | 0.543 µM | 0.276 µM |
| GCAGGCUUCGAGAAGGACAUGAGGAUCACCCAUGUGCGUGUGAAGCAGCCGUGAGGCUGCAUCAUGUAGGAUAUCGGAGUCUGG | 0.0722 µM | 0.525 µM |  |  |
| AACAUGAGGAUCACCCAUGUCCCACCAGAAGGCUGGCGGCCACAGGAACGGCUGUGGCAAAUAACAGAGGAUAUGGUGAAUGCA |  |  | 0.0808 µM | 0.0161 µM |
| UAUGGUAAAGUCAGGAUAUACGUACAUAAUUCUAGGUAGAAGGGACAUGAGGAUCACCCAUGUAUGGUAGUGUU | 0.073 µM | 0.084 µM |  |  |
| CUCAUGAGAGGAUAUACAUGAGGAUCACCCAUGUUCUUAUCUCGUCGGGCUCCAUUACGUAGAAGGCUCAUUUG | 0.0294 µM | 0.0469 µM |  |  |
| GGAACUCAUGUAGGAUAUGCAUGGCGAAGCUACGCAGAAGGACAUGAGGAUCACCCAUGUUCUAGCGUCUGGAUACAGAUGCAA | 0.169 µM | 0.13 µM |  |  |
| AUAGUGGUUUUCUGGAUGUUGAACAUGAGGAUCACCCAUGUAGAGGAUAUCCACGGAAAUCCGUAGGAGAAGGCUGGUGGAAAA | 0.0156 µM | 0.0267 µM |  |  |
| UAUAAGAACGAAGGAUAUGGUUACAUGAGGAUCACCCAUGUAUUAAUUUUGAUCUAUUUUUAUAACCAGAAGGUCGAGAGUAAA | 0.0362 µM | 0.0495 µM |  |  |
| GGGUACGCAGGAUAUACAUGAAAAAAAAAAAAAAAAAAAAAACAUGAGGAUCACCCAUGUAGAAGGGCGUAUCC | 0.232 µM | 0.571 µM |  |  |
| GGAAUUAAGGGAGGAUAUAGGCGACAUGAGGAUCACCCAUGUACGGAGGGCUCUUCCCGUGUUCACUAGAAGGCCCAUGUUACC | 0.0165 µM | 0.0737 µM |  |  |
| UGUCGGAGCAGAGGAUAUUACAUGAGGAUCACCCAUGUAAUAAAUGGAAGCUGGAAACAGCAAUGUAAGAAGGCUGCUCCGACA | 0.0174 µM | 0.0479 µM |  |  |
| GCCCUCCCUGAGGAUAUUAUCUGGUUCGAUUGAUAAGAAGGCAGUACAUGAGGAUCACCCAUGUGGUUCGUUUG | 0.107 µM | 0.285 µM |  |  |
| AGCUAGUCAGGAUAUACGAACAUGUCAAAAGACGUGAACCCACAUGAGGAUCACCCAUGUAGAAGGGACUAGCA | 0.026 µM | 0.0657 µM |  |  |
| AGCUGGUGACAGCAUCGAGCUAAACAUGAGGAUCACCCAUGUAGAAGGCUGUACGGUUACCGUACAGAGGAUAUACAAAGCUCG | 0.00606 µM | 0.00717 µM |  |  |
| AACAUGUGAGGAUAUUUAAGAAAAGAAAAGAAAGAAAAGAAAAAGAAGGCACAUGAGGAUCACCCAUGUAAGAA | 0.0248 µM | 0.0358 µM |  |  |
| UUACUACAUGAGGAUCACCCAUGUCAGGAUAUUGUAUAUACCUUGGAAUACGUGUCUACAAGAAGGGACUAUAU | 0.0237 µM | 0.0225 µM |  |  |
| GAAUAGUUGAGAGGAUAUGUAUUAUUGUAGGAUACAGAAGGUUUUAACAUGAGGAUCACCCAUGUAGGACUAUAUAUGUGAAUA |  |  | 0.0152 µM | 0.0132 µM |
| UAUCCACAUGAGGAUCACCCAUGUGAGGAUAUGAUACUAUGUACUUCGGUACAUAGUAUCAGAAGGCACAGGUC | 0.0213 µM | 0.0363 µM |  |  |
| GGCCGGAAUGUAGGAUAUGGAUAUUUAAAUAUACCAGAAGGACAUGAGGAUCACCCAUGUAUAAUAAUUAACAAACUUAGAUCC | 0.0327 µM | 0.121 µM |  |  |
| AAGUAUAAGGGCAUUAAACAUGAGGAUCACCCAUGUACAAUAGAGGAUAUGCAUUUUGGUUUAGAGUAGAAGGUUAGAGAAUAU | 0.028 µM | 0.0334 µM |  |  |
| CGUGGACAUGAGGAUCACCCAUGUGAGGAUAUCGGCUGGUACGUGUUGGCUGGCAUCUCGAGAAGGCACAUAGU | 0.0438 µM | 0.0804 µM |  |  |
| GUUUAGUGAGGAUAUGUGGCGUGGAUCGAGCGCGGUCGGCUACAGAAGGCACAUGAGGAUCACCCAUGUUUCUC | 0.106 µM | 0.28 µM |  |  |
| GUAGCUAUCGGAGGAUAUUCAUACCGGAAAAGGACAUGAGGAUCACCCAUGUGGCGAAAGCCUUGGGAGAAGGCCGAUAGCUAC |  |  | 0.0942 µM | 0.00677 µM |
| GGCUGACAUGUAGGAUAUCUGCACGUGUAGUGCAGAGAAGGACAUGAGGAUCACCCAUGUAUAGCGACUUCGGUCGCAACAGCC | 0.0492 µM | 0.159 µM |  |  |
| UUUAUAUUCAGAGGAUAUUAAAGUAGUAUAACAUAAGAAGGCUGUUUGUUUUGUAAAGUAAUUCUACAUGAGGAUCACCCAUGU |  |  | 0.0209 µM | 0.017 µM |
| GUAUUUUUACAGAAGGUGUAUUACAUGAGGAUCACCCAUGUAUUAUGGAAUAAAGUUGUUAUUUACAAGGAUAUGUACUAUUUU |  |  | 0.0193 µM | 0.0148 µM |
| GUCAGCUCGUGAGGAUAUACAUGUGCUGGAAACAGCACUAAAGUUUUCACAUGAGGAUCACCCAUGUAGAAGGCACGAGCUGAU | 0.0158 µM | 0.0352 µM |  |  |

Source: the EternaBench riboswitch data
